Experimental findings from ChEMBL document CHEMBL1144519, “A Pd(0) based cross-coupling approach to the synthesis of 2-amidopurines and their evaluation as CDK inhibitors” (Bioorg Med Chem, 2007) are described below.

Where only a bound is given, the exact number is not on record here.

Experiment [1] deals with Cyclin-dependent kinase 5/CDK5 activator 1 (Homo sapiens, UniProt Q00535). Kind of experiment: Inhibition of recombinant mammalian CDK5/p25 expressed in Escherichia coli. The procedure, abridged:
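Kinase was CDK5 with p25, a truncated p35 activator. Phosphate incorporation was measured on P81 phosphocellulose paper by scintillation counting. Activity is blank-corrected and expressed as % of activity without inhibitor, with DMSO controls.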

Experiment [2] in a line: Inhibition of CDK1/Cyclin B from M phase starfish oocytes. On the set-up: species or system Marthasterias glacialis. Conditions: oocyte. The procedure, abridged:
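CDK1/cyclin B extracted in homogenization buffer from M-phase Marthasterias glacialis oocytes and affinity-purified on p9CKShs1-Sepharose, eluted with free p9CKShs1. Read-out was P81 phosphocellulose binding, phosphoric acid washes and scintillation counting. Values are blank-subtracted, % of uninhibited activity, with DMSO controls.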

Sequence of Cyclin-dependent kinase 5/CDK5 activator 1 (Q00535 whole entry, the tested form may be a part): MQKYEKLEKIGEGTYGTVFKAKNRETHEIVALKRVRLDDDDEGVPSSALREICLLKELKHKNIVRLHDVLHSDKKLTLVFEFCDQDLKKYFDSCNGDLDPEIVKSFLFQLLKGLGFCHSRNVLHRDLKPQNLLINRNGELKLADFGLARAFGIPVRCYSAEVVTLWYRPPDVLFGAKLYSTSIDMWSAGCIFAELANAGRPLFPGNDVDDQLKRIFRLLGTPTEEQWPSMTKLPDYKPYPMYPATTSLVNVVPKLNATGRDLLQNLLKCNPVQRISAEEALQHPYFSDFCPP
Sequence of Cyclin-dependent kinase 5/CDK5 activator 1 (Q15078 whole entry, further chain, the tested form may be a part): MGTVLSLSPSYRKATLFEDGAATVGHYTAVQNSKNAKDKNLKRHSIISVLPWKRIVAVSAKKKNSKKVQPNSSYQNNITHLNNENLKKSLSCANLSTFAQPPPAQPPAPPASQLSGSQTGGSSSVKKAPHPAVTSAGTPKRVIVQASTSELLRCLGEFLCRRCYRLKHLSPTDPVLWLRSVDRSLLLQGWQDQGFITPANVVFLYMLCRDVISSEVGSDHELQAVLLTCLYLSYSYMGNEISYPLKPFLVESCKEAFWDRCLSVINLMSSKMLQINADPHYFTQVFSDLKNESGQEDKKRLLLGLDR

`COCCNc1nc(C(=O)NC(C)C)nc2c1ncn2C(C)C`: the IC50 in experiment [1] worked out at 13 µM; in experiment [2], 8.3 µM.
As to `COc1ccc(CNc2nc(NC(=O)CC(C)=O)nc3c2ncn3C(C)C)cc1`, the IC50 in experiment [1] amounted to 1.6 µM; in experiment [2], 2.4 µM.
In the case of `COCCNc1nc(NC(=O)c2ccc(OC)cc2)nc2c1ncn2C(C)C`, in experiment [2], the IC50 was over 10 µM.
Regarding `COCCNc1nc(NC(=O)C(C)C)nc2c1ncn2C(C)C`, the IC50 in experiment [1] came out at 7 µM.
Consider `COCCNc1nc(NC(=O)CC(C)=O)nc2c1ncn2C(C)C`, for which the half-inhibitory concentration (IC50) in experiment [2] was over 10 µM.
Consider `COCCNc1nc(NC(=O)CC(C)C)nc2c1ncn2C(C)C`, for which the 50% inhibitory concentration (IC50) in experiment [1] stood at 6.6 µM; in experiment [2], 9.6 µM.
Turning to `CC(C)NC(=O)c1nc(NCc2ccc(Cl)cc2)c2ncn(C(C)C)c2n1`, the values for the IC50 in experiment [1] and in experiment [2] were 2 µM and 1.7 µM, respectively.
Regarding `COc1ccc(CNc2nc(C(=O)NCC(C)C)nc3c2ncn3C(C)C)cc1`, the results for the IC50 in experiment [1] and in experiment [2] were 2.1 µM and 2.4 µM, respectively.
In the case of `COc1ccc(C(=O)Nc2nc(NCc3ccc(Cl)cc3)c3ncn(C(C)C)c3n2)cc1`, the IC50 in experiment [1] was determined as 19 µM; in experiment [2] it was 40 µM.
In the case of `COc1ccc(CNc2nc(NC(=O)CC(C)C)nc3c2ncn3C(C)C)cc1`, the IC50 amounted to 1.8 µM in experiment [1] and 2.3 µM in experiment [2].
Consider `COc1ccc(CNc2nc(NC(=O)C(C)C)nc3c2ncn3C(C)C)cc1`, for which the IC50 was 1.3 µM in experiment [1] and 0.94 µM in experiment [2].
As to `COc1ccc(CNc2nc(NC(=O)c3ccc(OC)cc3)nc3c2ncn3C(C)C)cc1`, the IC50 turned out to be 3.4 µM in experiment [1] and 4.6 µM in experiment [2].
On to `CCCC(=O)Nc1nc(NCCOC)c2ncn(C(C)C)c2n1`, for which the IC50 in experiment [1] amounted to 10 µM; in experiment [2] it was 13 µM.
Taken in the same sequence, the figures for `CC(C)C(=O)Nc1nc(NCc2ccc(Cl)cc2)c2ncn(C(C)C)c2n1` were 0.9 µM and 1.2 µM.
The like results for `COc1ccc(CNc2nc(C(=O)NC(C)C)nc3c2ncn3C(C)C)cc1` were, in that order, 2.4 µM and 2.3 µM.
Taken in the same sequence, the figures for `CCCC(=O)Nc1nc(NCc2ccc(Cl)cc2)c2ncn(C(C)C)c2n1` were 2.1 µM and 2.9 µM.
On to `COCCNc1nc(C(=O)NCC(C)C)nc2c1ncn2C(C)C`, for which the IC50 in experiment [1] came to 16 µM; in experiment [2], 7.2 µM.
In the case of `CCCC(=O)Nc1nc(NCc2ccc(OC)cc2)c2ncn(C(C)C)c2n1`, the IC50 in experiment [1] was 3.9 µM; in experiment [2], 4.4 µM.
Taken in the same sequence, the figures for `CC(C)CC(=O)Nc1nc(NCc2ccc(Cl)cc2)c2ncn(C(C)C)c2n1` were 1.6 µM and 3 µM.
